Legend:
[1] = target: T1, Hexokinase-1 (Rattus norvegicus) (UniProt P05708); experiment: Substrate activity for rat hexokinase I as 1:1 Mg complex at 5.0 mM
T1 sequence (whole entry): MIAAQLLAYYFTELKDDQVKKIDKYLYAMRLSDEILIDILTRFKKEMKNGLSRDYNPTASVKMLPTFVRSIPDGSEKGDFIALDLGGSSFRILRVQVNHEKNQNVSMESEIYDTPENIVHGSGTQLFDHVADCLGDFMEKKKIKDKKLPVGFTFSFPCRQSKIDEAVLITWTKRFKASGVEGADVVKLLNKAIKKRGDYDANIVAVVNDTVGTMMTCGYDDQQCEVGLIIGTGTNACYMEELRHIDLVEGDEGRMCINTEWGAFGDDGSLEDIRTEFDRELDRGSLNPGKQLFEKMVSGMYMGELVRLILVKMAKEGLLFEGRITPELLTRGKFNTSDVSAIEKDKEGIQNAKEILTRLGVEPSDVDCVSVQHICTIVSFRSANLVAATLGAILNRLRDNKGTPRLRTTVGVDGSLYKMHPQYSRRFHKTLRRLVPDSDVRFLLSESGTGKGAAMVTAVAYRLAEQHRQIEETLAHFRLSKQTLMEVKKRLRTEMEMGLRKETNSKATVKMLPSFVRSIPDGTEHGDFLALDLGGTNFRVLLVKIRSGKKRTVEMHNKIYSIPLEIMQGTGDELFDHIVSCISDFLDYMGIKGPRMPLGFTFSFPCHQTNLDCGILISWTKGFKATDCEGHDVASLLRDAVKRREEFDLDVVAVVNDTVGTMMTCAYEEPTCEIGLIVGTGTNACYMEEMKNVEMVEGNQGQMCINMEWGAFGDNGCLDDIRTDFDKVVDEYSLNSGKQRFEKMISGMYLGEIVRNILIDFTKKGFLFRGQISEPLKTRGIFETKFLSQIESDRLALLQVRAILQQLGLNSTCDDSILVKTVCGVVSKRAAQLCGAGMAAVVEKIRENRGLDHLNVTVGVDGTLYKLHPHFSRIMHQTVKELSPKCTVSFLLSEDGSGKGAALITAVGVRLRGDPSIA
In short: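 Hexokinase activity read at 22 °C as A340 change, coupled to glucose-6-phosphate dehydrogenase, in 0.05 M Tris-HCl pH 7.6 with 6.6 mM MgCl2, 10 mM α-D-glucose and 0.93 mM NADP. Donor was 5.0 mM MgATP derivative (1:1 Mg complex) in place of ATP. Yeast HK was isoelectric-focused. Rat HK I and III came from electrofocused liver extract, HK II from dialysed muscle extract.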

[2] = Substrate concentration for half maximal velocity was reported for rat hexokinase I
In short: (§1)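 Coupled glucose-6-phosphate dehydrogenase/NADP assay: A340 rate at 22 °C in 0.05 M Tris-HCl pH 7.6 with 6.6 mM MgCl2, 10 mM α-D-glucose and 0.93 mM NADP, nucleotide varied. KM was taken from linear double-reciprocal plots. Rat HK I and III came from electrofocused, dialysed liver extract, HK II from dialysed muscle extract, and yeast HK was isoelectric-focused.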

[3] = Substrate concentration for half maximal velocity was reported for rat hexokinase III; in short: as §1
[4] = Substrate concentration for half maximal velocity was reported for yeast hexokinase; in short: as §1
[5] = Compound was tested for substrate constants with rat hexokinase. Maximal velocity Vmax was reported
In short: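 Rat HK I and HK III came from liver extract of an adult male Sprague-Dawley rat and were separated by electrofocusing and dialysed; HK II was dialysed muscle extract. The coupled assay ran at 22 °C in 0.05 M Tris-HCl pH 7.6 with 6.6 mM MgCl2, 10 mM glucose, 0.93 mM NADP and G6P dehydrogenase, read at 340 nm. Constants came from linear double-reciprocal plots.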

[6] = target: T2, Hexokinase-3 (Rattus norvegicus) (UniProt P27926); experiment: Time dependent inhibition of Hexokinase type III activity after 6 h, at 22 degrees celsius, at 5 mM
T2 sequence (whole entry): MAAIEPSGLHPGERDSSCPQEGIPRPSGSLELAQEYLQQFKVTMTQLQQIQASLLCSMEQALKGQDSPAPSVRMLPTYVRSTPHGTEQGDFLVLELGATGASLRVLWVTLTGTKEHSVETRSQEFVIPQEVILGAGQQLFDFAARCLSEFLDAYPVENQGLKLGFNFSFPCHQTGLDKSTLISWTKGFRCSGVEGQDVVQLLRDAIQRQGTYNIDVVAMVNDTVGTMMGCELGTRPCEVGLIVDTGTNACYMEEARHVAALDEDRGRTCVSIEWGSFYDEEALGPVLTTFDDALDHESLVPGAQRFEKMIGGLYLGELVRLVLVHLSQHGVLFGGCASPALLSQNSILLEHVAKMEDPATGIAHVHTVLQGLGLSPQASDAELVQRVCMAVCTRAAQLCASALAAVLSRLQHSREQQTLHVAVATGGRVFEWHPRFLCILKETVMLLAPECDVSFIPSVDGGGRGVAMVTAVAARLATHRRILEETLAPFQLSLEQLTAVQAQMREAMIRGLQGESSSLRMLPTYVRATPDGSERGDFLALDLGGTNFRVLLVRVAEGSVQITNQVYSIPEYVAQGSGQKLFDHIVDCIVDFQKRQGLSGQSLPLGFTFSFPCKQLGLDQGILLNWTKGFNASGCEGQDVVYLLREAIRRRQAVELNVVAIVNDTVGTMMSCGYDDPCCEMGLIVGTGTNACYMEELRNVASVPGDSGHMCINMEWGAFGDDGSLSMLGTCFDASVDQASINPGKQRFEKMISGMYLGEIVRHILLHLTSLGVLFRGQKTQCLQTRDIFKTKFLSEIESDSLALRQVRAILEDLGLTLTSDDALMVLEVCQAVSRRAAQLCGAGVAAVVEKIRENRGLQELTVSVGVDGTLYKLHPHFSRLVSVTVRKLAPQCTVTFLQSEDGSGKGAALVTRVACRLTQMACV

[7] = target: T1, Hexokinase-1 (Rattus norvegicus); experiment: Time dependent inhibition of Hexokinase type I activity after 6 h, at 22 degrees celsius, at 5 mM compound
[8] = target: Thymidine kinase (Escherichia coli) (UniProt P23331); experiment: Compound was tested for the loss of thymidine kinase activity from Escherichia coli after 6 hr at 0 degrees C at 10 mM
Sequence of Thymidine kinase (Escherichia coli) (P23331 whole entry, looked up): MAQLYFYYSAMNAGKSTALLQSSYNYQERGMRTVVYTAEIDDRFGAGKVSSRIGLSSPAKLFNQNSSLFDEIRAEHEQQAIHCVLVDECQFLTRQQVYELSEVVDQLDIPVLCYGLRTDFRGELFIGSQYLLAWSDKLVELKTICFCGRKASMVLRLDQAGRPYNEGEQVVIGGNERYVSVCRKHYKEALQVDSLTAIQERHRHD

Question: Which results are given for Nc1ncnc2c1ncn2[C@@H]1O[C@H](COP(=O)(O)OP(=O)(O)OP(=O)(O)O)[C@@H](O)[C@H]1O?
Answer: Relative velocity [1]: 1; Km [2]: 440 µM; Km [3]: 910 µM; Km [4]: 130 µM; Vmax [5]: 100%; inhibition [6]: 0%; inhibition [7]: 0%; inhibition [8]: 0%

— ChEMBL document CHEMBL1122206, “Use of adenine nucleotide derivatives to assess the potential of exo-active-site-directed reagents as species- or isozyme-specific enzyme inactivators. 5. Interactions of adenosine 5'-triphosphate derivatives with rat pyruvate kinases, Escherichia coli thymidine kinase, and yeast and rat …” (1982)
